HSF-1 act: increases HSF-1 driven luciferase reporter signal; NIH3T3-HGL HSF-1 luciferase reporter, MG132, 8 h; 100% = twice DMSO control signal; activation, % at 9 µM; 300,000 tested, 1.7% active; AID 504408;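 active means mean replicate activation of at least 50% with a set share of replicates each reaching 50%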;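 further: 0% = median of the neutral control wells and 100% = twice that signal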
core dimer inh: HCV core protein dimerization inhibition | inhibition, % at 5 µM | TR-FRET GST/Flag-core106 dimerization, 1536-well | 300,000 tested, 0.33% active | AID 1899;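 active means inhibition above the mean of all tested compounds plus 3 SD, set per screening campaign, cut at about 45% in these data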
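Material: GST/Flag-tagged HCV core106 proteins. Incubation: 4 h, 22.5 °C incubation. Read-out basis: inhibition (%) from 671 over 617 nm ratio. Measured by: TR-FRET, excitation 340 nm, emission 617 and 671 nm.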
AI-2 QS mod: Vibrio harveyi AI-2 quorum sensing modulation | Vibrio harveyi JMH597 AI-2 luminescence/OD600 ratio, 9 h; hits give low values; strain lacks LuxN and CqsS sensors; 0 = neutral-control median | activity change, % at 7.5 µM | 300,000 tested, 0.4% active | AID 2094; in the data active means activity change below about -75%, passing the limit was not always enough;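 further: luminescence divided by OD600 gain over 9 h not by final OD600 alone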
ALR inh: blocks human ALR sulfhydryl oxidase activity; purified ALR, DTT oxidation, H2O2 HRP-luminol luminescence; AID 485317; 290,000 tested, 3.8% active; P55789; inhibition, % (no concentration beside the values);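 active means mean replicate inhibition above about 79%, with every replicate also reaching it, limit read from the data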
Target sequence (P55789 whole entry, looked up): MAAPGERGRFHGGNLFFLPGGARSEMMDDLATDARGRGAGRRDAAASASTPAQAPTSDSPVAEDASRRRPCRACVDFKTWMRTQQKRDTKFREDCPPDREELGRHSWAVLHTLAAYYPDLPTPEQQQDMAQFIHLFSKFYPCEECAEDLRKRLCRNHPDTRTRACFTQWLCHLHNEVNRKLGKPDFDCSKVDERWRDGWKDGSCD
HSF1 inh: HSF1 inhibition | activity change, negative = inhibition, % at 7.5 µM (by protocol) | 300,000 tested, 0.77% active | NIH3T3-HGL HSE-luciferase, MG132-induced, luminescence 8 h; hits give low values;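 active means more than half of replicate wells show activity change below -50%, luminescence cut by over half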;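 further: luciferase reports HSF-1 transcriptional activity via heat shock element; 0% = median of DMSO wells and -100% = zero luminescence signal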
PHOSPHO1 block: PHOSPHO1 (human) inhibition; Q8TCT1; recombinant PHOSPHO1, absorbance phosphatase assay; inhibition, % at 13.3 µM; 290,000 tested, 1.1% active; AID 1565; in the data active means inhibition above about 60%
Target sequence (Q8TCT1 whole entry, looked up): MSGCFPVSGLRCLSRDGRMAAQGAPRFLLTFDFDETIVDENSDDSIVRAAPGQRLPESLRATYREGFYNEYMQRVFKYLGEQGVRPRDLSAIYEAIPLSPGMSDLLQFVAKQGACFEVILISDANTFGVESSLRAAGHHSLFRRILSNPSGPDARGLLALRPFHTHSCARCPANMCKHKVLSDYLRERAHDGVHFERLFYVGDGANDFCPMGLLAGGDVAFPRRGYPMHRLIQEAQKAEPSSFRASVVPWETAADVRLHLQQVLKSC
An asterisk follows results filed as active; u = inconclusive; x = no result given. Sampled rows, rich in hits. Any-hit rate of the full collection: about 6.8%.

SMILES	HSF-1 act	core dimer inh	AI-2 QS mod	ALR inh	HSF1 inh	PHOSPHO1 block
CCC1CCCCN1S(=O)(=O)c1ccc(C(=O)N(CCCN(C)C)c2nc3cc4c(cc3s2)OCO4)cc1 (stereo not given)	-36	0	1	2	-24	38
O=[N+]([O-])c1ccc(-c2csc3[n+]2CCS3)cc1	15	0	20	4	-7	80*
CN(C)C(=O)c1ccc(Nc2nnc(-c3ccc(O)cc3)c3ccccc23)cc1	34	-6	1	74	-1	30
Cc1ccc(/C=C2\SC(=S)N(/N=C/c3cc([N+](=O)[O-])ccc3O)C2=O)o1	11	5	19	98*	3	60
CC(=O)c1c(-c2ccccc2)[nH]c2ccccc12	-4	-1	50	-9	-3	-29
Cc1cccc(N2CCN(S(=O)(=O)c3c(C)[nH]c(C)c3C(=O)N3CCCC3)CC2C)c1 (stereo not given)	55*	-5	14	64	17	22
Cc1nn(C(C)C)c(C)c1CN1CCC(C(=O)Nc2cccc(-c3cccc(F)c3)c2)CC1	5	-5	2	5	0	24
Cc1cc(NC(=O)CSc2nc3c(cc2C#N)CCCC3)no1	71*	10	6	-9	45	4
O=C(NCc1ccco1)c1ccc(COc2cc(Cl)ccc2Cl)cc1	76*	3	37	-2	31	-1
O=C1C2CSCN2C(=O)CN1CCCN1CCN(C(c2ccccc2)c2ccccc2)CC1 (stereo not given)	-16	-6	11	-21	3	-10
COc1cccc(NC(=O)CSc2nnc(-c3ccco3)c(-c3ccco3)n2)c1	-6	31	16	99*	1	10
Cc1cc(C)c2cc(C#N)c(N3CCCN(S(=O)(=O)c4ccccc4)CC3)nc2c1	8	12	0	-7	-4	x
CSc1nc2ccc(NS(=O)(=O)c3cccc(Cl)c3Cl)cc2s1	-1	10	7	-50	-9	4
O=C(/C=C/c1ccccc1)n1cnnc1SC/C=C/c1ccccc1	9	-6	7	6	0	-11
CC1CC(=O)Nc2cc([N+](=O)[O-])ccc2N1 (stereo not given)	-92	-5	16	5	-89*	27
Cc1cc(NC(=O)c2cc(C(C)C)on2)nn1Cc1ccc(Cl)cc1	-2	1	13	1	11	9
COc1c(C(=O)Nc2nnc(C3CC3)s2)csc1Cl	-22	6	14	-5	-7	43
CCCCCCSc1cccc(-c2nc3ccc(C)cn3c2NC2CCCCC2)c1	-4	-9	14	x	3	x
COc1ccc(C(=O)C2CCCN(C(=O)c3cccc(N4CCCC4=O)c3)C2)cc1OC (stereo not given)	u	x	24	x	15	8
O=C(Cc1ccc2c(c1)CCCC2)Nc1ccc2ccccc2c1	57*	-4	6	2	13	0
O=C(Nc1ccc(Cl)cc1)[C@@H]1[C@@H]2C(=O)N(c3ccc4ccccc4c3)C(=O)[C@@H]2[C@H]2C=CC=NN21	1	60*	15	x	-1	76*
Nc1nnc(SCC(=O)c2ccc([N+](=O)[O-])cc2)s1	-8	1	-55	98*	5	-6
Nc1ccc2nc(SCC(=O)Nc3ccc(N4CCOCC4)c(Cl)c3)sc2c1	-10	6	28	99*	-1	12
Cc1[nH]c2ccccc2c1C(C[N+](=O)[O-])c1cccc(O)c1 (stereo not given)	-4	-5	-6	98*	1	-5
COc1cccc(-c2csc(NC(=O)Nc3ccccc3)n2)c1	-70	-6	-5	x	-60*	29
SMILES	HSF-1 act	core dimer inh	AI-2 QS mod	ALR inh	HSF1 inh	PHOSPHO1 block
CCc1ccc(N2Cc3ccccc3C2)cc1	18	17	14	-14	12	9
COCCn1c(SCC(=O)c2ccc(Cl)cc2)nnc1C(C)C	34	2	5	91*	24	75*
COc1ccc(CNc2nc3c(c(=O)[nH]c(=O)n3C)n2Cc2ccccc2C)cc1	-79	2	3	4	-69*	-7
Oc1cccc(NC(=S)N=Nc2c(O)[nH]c3ccc(Br)cc23)c1	-10	-2	39	99*	-1	32
Cc1cccn2cc(-c3cccc(S(=O)(=O)N4CC(C)OC(C)C4)c3)nc12 (stereo not given)	4	1	15	97*	7	26
COc1ccc(-c2ccn(-c3cccc(F)n3)n2)cc1	x	x	x	x	x	33
CC(C)(C)NC(=O)c1ccc2c(c1)N(CC(=O)N1CCCCC1)C(=O)C(C)(C)O2	66*	-8	12	-2	26	30
COc1ccc(C(=O)n2cnc3ccccc32)cc1	10	5	11	26	2	x
CCc1ccc(NC(=O)CSc2nc3ccsc3c(=O)n2CCC(=O)O)cc1	5	2	38	2	0	28
O=C(CSc1nnc(-c2cccnc2)o1)Nc1nccs1	28	-1	6	99*	11	x
COc1ccccc1CNC(=O)C1CCN(Cc2nc(-c3cccc(Cl)c3)oc2C)CC1	31	2	15	-10	6	4
CSc1ccccc1NC(=O)CN(C)CC(=O)Nc1c(F)cccc1F	-4	-12	24	-9	-9	12
CCOC(=O)CSC1=C(C#N)C(c2ccccc2OC)CC(=O)N1 (stereo not given)	33	2	36	-2	5	3
COCCn1c(SCc2ccc(Cl)cc2)nc2c1c(=O)[nH]c(=O)n2C	58*	3	9	-21	17	x
O=C(CC(Nc1ccccc1Cl)C(=O)OCC(=O)c1cccs1)c1ccccc1 (stereo not given)	-61	3	12	27	-58*	23
COc1cc(/C=N/NC(=O)c2cccc([N+](=O)[O-])c2)cc(OC)c1O	17	-30	26	98*	1	-20
CC1=NN(c2cccc(C(=O)O)c2)C(=O)/C1=C\C=C\c1ccco1	14	39	6	83*	4	-29
Cc1ccc2c(C)cc(=S)[nH]c2c1	-7	x	35	x	1	-76
Fc1c(F)c(F)c(CSc2nc3ccccc3[nH]2)c(F)c1F	56*	4	2	5	33	-14
CC(C)C(=O)Nc1ccc2c(c1)nc1n2CCSC1	-12	-1	34	99*	0	7
Cc1ccc(S(=O)(=O)NCCC(=O)Nc2cc(S(=O)(=O)N(C)C)ccc2C)cc1C	-5	4	18	-3	8	40

Compound activity (PubChem)
